Source: ChEMBL document CHEMBL3576843, “Neopetrocyclamines A and B, polycyclic diamine alkaloids from the sponge Neopetrosia cf exigua” (2015)

Assays:
Assay type in all cases: functional
A498 = assay: Cytotoxicity against human A498 cells after 48 hrs by XTT assay; settings: A498, 48 h
How it was run: (§1)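 Cells seeded at 5000/well in medium lacking phenol red and antibiotics, allowed 60 min to attach, then compound dilutions or DMSO solvent control added. Incubated 48 h with compound; viability measured by XTT proliferation assay per kit protocol; growth inhibition expressed as GI50.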

SF-295 = assay: Cytotoxicity against human SF295 cells after 48 hrs by XTT assay; settings: SF-295, 48 h; how it was run: as §1
UO-31 = assay: Cytotoxicity against human UO31 cells after 48 hrs by XTT assay; settings: UO-31, 48 h; how it was run: as §1

SMILES | GI50 (A498) [µM] | GI50 (SF-295) [µM] | GI50 (UO-31) [µM]
C1=C/[C@H]2[C@@H]3CCCC[C@H]3C[C@H]2NCCCN[C@@H]2C[C@@H]3CCCC[C@H]3[C@@H]2/C=C/1 | 2.9 | 0.8 | 3
C1=C[C@H]2/C=C/CCCCC/C=C\CCNCCCNC[C@H]2[C@@H]2CCCC[C@@H]12 | > 20 | > 20 | > 20
C1=C/[C@H]2[C@@H]3CCCC[C@H]3C[C@@H]2NCCCN[C@@H]2C[C@@H]3CCCC[C@H]3[C@@H]2/C=C/1 [HALICLONADIAMINE] | 5.9 | 6.3 | 8
C1=C[C@H]2/C=C/CCCCC/C=C\CCN3C=[N+](CCC3)C[C@H]2[C@@H]2CCCC[C@@H]12 | > 20 | > 20 | > 20
